Experimental data collected from several papers.
Protocols differ between the studies behind these lines.
Organism: Plasmodium falciparum
Read-out: parasite growth

Cc1cc(Nc2ccnc3cc(-c4ccc(S(=O)(=O)N5CCN(C)CC5)cc4)ccc23)sn1 has an EC50 of 110 nM (D6; drug-resistant strain, blood stage).
With C[C@H]1[C@@H](O)O[C@@H]2O[C@@]3(C)CC[C@H]4[C@H](C)CC[C@@H]1[C@@]24OO3 the EC50 was 13.8 nM (NF54; 24 h; gametocyte).
With COc1ccc(Nc2ccnc3cc(-c4ccc(S(=O)(=O)N5CCN(C)CC5)cc4)ccc23)cc1 the EC50 was 18 nM (D6; drug-resistant strain, blood stage).
The EC50 of CCn1cc(-c2nc(C)no2)c(=O)c2cc(F)c(N3CCCCCC3)cc21 is reported as 35 nM (3D7; 72 h; blood stage).
For COc1cc(OC)c(CCNC(=O)c2cn3cc(-c4cc(OCC(=O)O)ccc4OC)nc3s2)c(OC)c1, the EC50 was 2230 nM (3D7; 72 h; blood stage).
The EC50 of CCn1cc(-c2nc(C)no2)c(=O)c2cc(F)c(N3CCN(C)CC3)cc21 is reported as 4570 nM (3D7; 72 h; blood stage).
CN1CCN(S(=O)(=O)c2cccc(-c3ccc4c(Nc5ccc(OCc6cccc(F)c6)c(Cl)c5)ccnc4c3)c2)CC1 has an EC50 of 10 nM (D6; drug-resistant strain, blood stage).
For CCn1cc(-c2nc(C)no2)c(=O)c2cc(F)c(N3CCCC3)cc21, the EC50 was 500 nM (3D7; 72 h; blood stage).
CN1CCN(S(=O)(=O)c2ccc(-c3ccc4c(Nc5cccc(Cl)c5)ccnc4c3)cc2)CC1 gave an EC50 of 200 nM (D6; drug-resistant strain, blood stage).
CN1CCC(c2cc(-c3ccncc3)c(-c3ccc(F)cc3)[nH]2)CC1 gave an EC50 of 90 nM (SYBR Green; A10; 3D7; 72 h; blood stage).
The EC50 of COc1ccc(Nc2ccnc3cc(Nc4ccnc(N5CCN(C)CC5)n4)ccc23)cc1Cl is reported as 78 nM (D6; drug-resistant strain, blood stage).
Cn1cc(-c2cnc3[nH]cc(-c4cn(Cc5cccc(F)c5F)nn4)c3c2)cn1 gave an EC50 of 599 nM (3D7; 72 h; blood stage).
For CCn1cc(C(=O)N2CCN(C)CC2)c(=O)c2cc(F)c(N3CCC(C)CC3)cc21, the EC50 was > 10000 nM (3D7; 72 h; blood stage).
With COc1ccc(CNc2nc(-c3ccc(C(=O)O)nc3)nc3sc4c(c23)CCCC4)cc1Cl the EC50 was 1590 nM (3D7; 72 h; blood stage).
Cc1nnc(Nc2ccnc3cc(-c4ccc(S(=O)(=O)N5CCN(C)CC5)cc4)ccc23)nc1C has an EC50 of 160 nM (D6; drug-resistant strain, blood stage).
For CCn1cc(-c2nc(C)no2)c(=O)c2cc(F)c(N3CCC(Cc4ccccc4)CC3)cc21, the EC50 was 32.1 nM (3D7; blood stage).
CCCNCC(O)COc1ccccc1C(=O)CCc1ccccc1 (centres unmarked) gave an EC50 of 2690 nM (SYBR Green; 3D7; blood stage).
COc1ccc(NC(=O)N2CCCCN3[C@H](CN(C)C)[C@H](c4ccc(C#Cc5ccccc5)cc4)[C@@H]3C2)cc1 has an EC50 of 13 nM (DD2; blood stage).
O=C(Nc1ccc(CNc2ncnc3ccccc23)cc1)c1ccc(Cl)c(F)c1 has an EC50 of 1510 nM (3D7; 72 h; blood stage).
CCn1cc(-c2nc(C)no2)c(=O)c2cc(F)c(N3CCC(C(C)C)CC3)cc21 has an EC50 of 41 nM (3D7; 72 h; blood stage).
